From PubChem
Cneo AK release – Cryptococcus neoformans cell lysis inducers, primary screen, AK release luminescence, single concentration; lysis activity, % at 15 µM; hit rate 0.2% among 360,000; C. neoformans lysis, adenylate kinase release luminescence, 4 h; normalised: neutral wells 0, clomiphene wells 100;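 active = mean lysis activity across replicates of at least 80%, whatever share of replicates individually reach that level; inactive = mean lysis activity below 80%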
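Signal: Adenylate kinase release luminescence | Assay system: Log-phase Cryptococcus neoformans yeast cells | Input: Cells at 5 × 10^6 per mL | Buffer or medium: Fresh YPD growth medium | Compound: Single dose | Schedule: Static 4 h at 37 °C with compound, 1 h detection | Controls: Clomiphene | Read-out: Luminescence rise reflecting yeast cell lysis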
Statin myotox sup – suppressors of statin myotoxicity in C2C12 myotubes, primary screen, cell-based, single point, plate reader; C2C12 myotubes + simvastatin, ATP luminescence, 48 h; scaled: DMSO 0, geranylgeraniol control 100; AID 602340, 2012; rescue of ATP level, % at 7.49 µM; hit rate 0.78% among 330,000;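 active = mean ATP rescue above about 67%, or every replicate alone reaching that limit, limit read from the data, passing the limit was not always enough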;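 also: myotubes were challenged with 10 µM simvastatin during compound exposure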
XiGFP reactiv – activators of inactive X chromosome reactivation, primary screen, imaging, XiGFP fibroblasts, GFP high-content imaging, set 2; XiGFP mouse fibroblasts, % GFP-positive cells imaging, 3 d; cells co-treated with 5-aza-dC sensitizer; scaled so ellipticine positive control = 100%; activation, % at 7.58 µM; hit rate 0.055% among 360,000;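 active = mean normalized replicate activation at least 10% and every replicate at or above 10%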
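Schedule: 3 d treatment, 15 min room-temperature fixation; system: 68-5-11 XiGFP fibroblast line; buffer or medium: DMEM plus 5-aza-dC sensitizer; control set: ellipticine 6 µM positive control; compound: one concentration, pinned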
DENV2 CPE rescue – inhibitors of DENV2 cytopathic effect, primary screen, cell-based, plate reader, single concentration; DENV2-infected cells, cytopathic effect rescue; CPE inhibition, % at 9.99 µM; hit rate 1.7% among 350,000; AID 651640, 2012; in the data active = CPE inhibition above about 20%, passing the limit was not always enough; tested in BHK-21 cells
Each line names hits and unclear results; the compound was inactive in the other large screens. In the library only some 2.1% were active in any assay of this set; here they are far more common.

COC(=O)c1ccc2nc(-c3ccco3)c(Cc3cccc(Cl)c3)n2c1	none (no result: Cneo AK release, Statin myotox sup)
CCCNC(=O)N1CC2(CCN(S(=O)(=O)CC)CC2)c2c([nH]c3cc(OC)ccc23)[C@@H]1CO	DENV2 CPE rescue 31 (no result: Cneo AK release, Statin myotox sup)
CC(C)NC(=O)Nc1ccc2c(c1)C(=O)N([C@H](C)CO)C[C@H](C)[C@H](CN(C)Cc1ccccc1)O2	none
COc1ccccc1CN1C[C@H](C)[C@H](OC)CN(C)C(=O)c2ccc(NC(C)=O)cc2OC[C@H]1C	DENV2 CPE rescue 43.3
O=C(Nc1ccc(F)cc1F)c1c(C(F)(F)F)ccnc1Oc1ccccc1	none (no result: Statin myotox sup)
Cc1ccc(-c2ccc([C@H]3[C@H](CO)N4CCCCN(C(=O)Nc5cccc(F)c5)C[C@@H]34)cc2)cc1	none (no result: Statin myotox sup, DENV2 CPE rescue)
Cc1ccc(S(=O)(=O)N(C)C[C@H]2Oc3ccc(NC(=O)Cc4ccccc4)cc3C(=O)N([C@H](C)CO)C[C@@H]2C)cc1	DENV2 CPE rescue 66
CCOC(=O)[C@]12CCC=C1N(CCC1=CCCCC1)C(=O)[C@H](CC(=O)NCc1ccccc1)C2	none (no result: Cneo AK release, Statin myotox sup)
COC(=O)[C@@]12CCCN1[C@H](c1ccc(-c3cccc(Cl)c3)cc1)[C@H]1C(=O)N(C)C(=O)[C@H]12	none
COc1ccccc1C(=O)N1C[C@H]2[C@@H](c3ccccc31)[C@@H](CO)N2C(=O)Cc1ccccc1	Cneo AK release 100.6, DENV2 CPE rescue inconclusive
C[C@@H]1CN([C@@H](C)CO)C(=O)Cc2cc(NC(=O)Nc3ccccc3)ccc2O[C@@H]1CN(C)S(=O)(=O)c1cn(C)cn1	none
CC(C)(C)c1ccc(OCC(=O)N/N=C/c2cc(Br)ccc2OC(=O)c2ccco2)cc1	Statin myotox sup 135.3 (no result: XiGFP reactiv, DENV2 CPE rescue)
COc1ccc(CN(C)C[C@@H]2Oc3ccc(NS(=O)(=O)c4ccc(F)cc4)cc3CC(=O)N([C@@H](C)CO)C[C@@H]2C)cc1	none
C[C@@H]1CN([C@H](C)CO)C(=O)c2cc(C#CC3CC3)cnc2O[C@H]1CN(C)C(=O)c1ccncc1	none (no result: Cneo AK release, DENV2 CPE rescue)
COCC#Cc1ccc2c(c1)O[C@@H](CN(C)S(=O)(=O)c1cccc(OC)c1)[C@H](C)CN([C@H](C)CO)S2(=O)=O	none
Cc1noc(C)c1S(=O)(=O)N(C)C[C@H]1OCCCC[C@@H](C)Oc2ccc(NC(=O)Nc3ccc4c(c3)OCO4)cc2C(=O)N([C@@H](C)CO)C[C@H]1C	DENV2 CPE rescue 86.5 (no result: Statin myotox sup)
O=C(NC1CC1)c1ccc(NC(=O)C2CCCC2)cc1	DENV2 CPE rescue 72
C[C@@H]1CN([C@@H](C)CO)S(=O)(=O)c2ccc(C#C[C@@H](C)O)cc2O[C@H]1CN(C)CC1CCCC1	DENV2 CPE rescue 21.0
O=S(=O)(Cc1ccccc1)N1CCCCN2[C@H](CO)[C@@H](c3ccc(-c4ccc(F)cc4)cc3)[C@H]2C1	DENV2 CPE rescue 41
C[C@@H]1CCCCO[C@@H](CN(C)S(=O)(=O)c2cn(C)cn2)[C@@H](C)CN([C@H](C)CO)C(=O)c2cc(NC(=O)Nc3ccccc3)ccc2O1	none (no result: Statin myotox sup)
CCCS(=O)(=O)N1CCCC(C(=O)NCCc2cccc(C)c2)C1 (stereo not given)	DENV2 CPE rescue 27
COc1ccc(N2CCN(Cc3nc4c(c(=O)[nH]c(=O)n4C)n3Cc3cccc(Cl)c3)CC2)cc1	DENV2 CPE rescue 98
C[C@H](CO)N1C[C@H](C)[C@@H](CN(C)S(=O)(=O)c2cn(C)cn2)Oc2ncc(C3=CCCC3)cc2C1=O	DENV2 CPE rescue 23
C[C@H]1CN([C@@H](C)CO)C(=O)Cc2cc(NC(=O)Cc3ccccc3)ccc2O[C@H]1CN(C)C(=O)Nc1cccc2ccccc12	none
O=C(NCc1ccccc1)c1ccccc1	DENV2 CPE rescue 20 (no result: XiGFP reactiv)
C[C@@H]1CN([C@@H](C)CO)C(=O)c2cc(NS(=O)(=O)c3cn(C)cn3)ccc2O[C@H]1CN(C)C(=O)NC1CCCCC1	DENV2 CPE rescue 45.0
COc1ccc(-n2nc([N+](=O)[O-])c(=NCc3ccc4c(c3)OCO4)n2O)cc1	DENV2 CPE rescue 32 (no result: Statin myotox sup)
COc1ccc2c3c(n(C)c2c1)[C@H](CO)N(C(C)=O)CC31CN(C(=O)C2CC2)C1	DENV2 CPE rescue 66 (no result: Cneo AK release, Statin myotox sup)
CN1c2ccc(Br)cc2[C@@H]2[C@@H](CCN2S(=O)(=O)c2ccccc2)[C@H]1CO	DENV2 CPE rescue 116
CC(C)NC(=O)Nc1cccc2c1O[C@@H](CN(C)C(=O)NC(C)C)[C@@H](C)CN([C@@H](C)CO)C2=O	DENV2 CPE rescue 65.9
COc1cccc(CNC(=O)c2cc(S(=O)(=O)N3CCOCC3)cn2C)c1	XiGFP reactiv 23
C[C@@H]1CN([C@@H](C)CO)C(=O)Cc2cc(NC(=O)Nc3ccccc3)ccc2O[C@@H]1CN(C)C(=O)Nc1ccc(F)cc1	DENV2 CPE rescue 39.9
CCOC(=O)C1=CN(CC)S(=O)(=O)NC1c1cccc(OC)c1 (stereo not given)	DENV2 CPE rescue 24
Cc1ccc(S(=O)(=O)N(C)C[C@@H]2Oc3ccc(NC(=O)CCC(F)(F)F)cc3C(=O)N([C@H](C)CO)C[C@@H]2C)cc1	DENV2 CPE rescue 47
CCC(=O)N1CC2(C1)CN(Cc1cccc(OC)c1)[C@@H](CO)c1[nH]c3cc(OC)ccc3c12	none (no result: Cneo AK release, Statin myotox sup)
CCN(CC)CCN1C(=O)C(O)=C(C(C)=O)C1c1ccccc1[N+](=O)[O-] (stereo not given)	none (no result: Statin myotox sup)
O=C1C=C(c2ccccc2)C[C@H](c2cccs2)[C@H]1n1cnc([N+](=O)[O-])c1	Statin myotox sup 137 (no result: XiGFP reactiv, DENV2 CPE rescue)
C[C@H]1CN([C@@H](C)CO)C(=O)Cc2cc(NS(=O)(=O)c3ccc(F)cc3)ccc2O[C@H]1CN(C)Cc1ccc(Cl)c(Cl)c1	none (no result: Cneo AK release, DENV2 CPE rescue)
Cc1ccc(S(=O)(=O)N(C)C[C@@H]2Oc3ncc(Br)cc3C(=O)N([C@@H](C)CO)C[C@H]2C)cc1	Cneo AK release 91 (no result: DENV2 CPE rescue)
O=C1NCC(=O)N2[C@@H]1C[C@@H](C(=O)NCc1ccc(F)cc1)[C@H]2c1ccc(O)cc1	none (no result: Statin myotox sup, XiGFP reactiv)
NC(=O)c1ncn([C@@H]2O[C@H](C(=O)N[C@H](Cc3c[nH]c4ccccc34)C(=O)N3CCN(CC(=O)N4CCCC4)CC3)[C@@H](O)[C@H]2O)n1	DENV2 CPE rescue 21 (no result: Cneo AK release, Statin myotox sup)
O=C(C[C@@H]1CC[C@@H](NC(=O)Cc2ccccn2)[C@H](CO)O1)NCCc1ccccc1	none
CN(C)C(=O)C[C@@H]1CC[C@H]2[C@H](COc3ccc(NC(=O)NCc4ccccc4)cc3C(=O)N2C)O1	DENV2 CPE rescue inconclusive
C[C@H]1CN([C@@H](C)CO)C(=O)c2cc(NC(=O)CCC(F)(F)F)ccc2O[C@H]1CN(C)S(C)(=O)=O	none
CCSC1(SCC)N=C(N)C2(C#N)C(c3ccc(F)cc3)C12C#N (stereo not given)	Statin myotox sup 141.8 (no result: XiGFP reactiv, DENV2 CPE rescue)
CCN1CCN(CCc2nc3cc(NC(=O)COc4ccc(Cl)cc4)ccc3n2C)CC1	DENV2 CPE rescue 25
C[C@@H]1CN([C@@H](C)CO)C(=O)c2cccc(NC(=O)Nc3ccc(F)cc3)c2O[C@H]1CN(C)CC1CCCCC1	none
